22 molecules from ChEMBL document CHEMBL3992515, “Design, synthesis, and evaluation of a novel series of macrocyclic inhibitors of norovirus 3CL protease” (Eur J Med Chem, 2017) can be followed below.

The test system of data set [1] is Murine norovirus. Kind of data set: Antiviral activity against MNV replicon infected in mouse RAW264.7 cells assessed as inhibition of viral RNA replication after 24 hrs. As to conditions: RAW264.7, 24 h.
The nature of data set [2]: Cytotoxicity against human HG23 cells after 48 hrs by crystal violet staining-based assay. As to conditions: for CC50 at 48 h: HG23 cells, read-out: TC50; for CC50: hg23, 48 h, 48 h, read-out: TC50 (the source's name). The data set is classed as cell-based. Summed up: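 Confluent NV replicon-bearing hepatoma HG23 cells exposed to compound at 1 to 100 μM for 48 h. Cytotoxicity read by CytoTox 96 nonradioactive assay and crystal violet staining; CC50 taken as concentration giving 50% cell death, averaged over at least two determinations.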

The nature of data set [3]: Inhibition of Norovirus 3CLpro using Edans-DFHLQ/GP-Dabcyl as substrate preincubated for 30 mins followed by substrate addition measured after 1 hr by FRET assay. Summed up:
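Protease and serial compound dilutions up to 100 μM (or DMSO) held in 20 mM HEPES pH 8, 200 mM NaCl, 0.4 mM EDTA, 60% glycerol, 6 mM DTT at 37°C for 30 min, then substrate added. Fluorescence (ex 360/em 460 nm) read 1 h later, background subtracted (no-protease well). IC50 from variable-slope curve fit; average of at least two determinations.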

Data set [4] has as its system Norovirus. Kind of data set: Antiviral activity against Norovirus replicon infected in human HG23 cells assessed as inhibition of viral RNA replication after 48 hrs by qRT-PCR method. The data set is classed as functional, cell-based. Summed up:
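HG23 cells (NV replicon-harboring hepatoma), confluent and semi-confluent, given medium with DMSO (<0.1%) or compound up to 20 μM for 48 h. Total RNA extracted and viral genome quantified by real-time qRT-PCR. EC50 fitted from dose-response; average of at least two determinations.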
(Replicon systems follow genome replication, usually without infectious particles.)

Data set [5] deals with Murine norovirus. Kind of data set: Antiviral activity against MNV replicon infected in mouse RAW264.7 cells assessed as inhibition of viral RNA replication after 24 hrs. The data set is classed as functional, cell-based. Summed up: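 Confluent RAW264.7 cells infected with MNV at MOI 0.1 for 1 h; inoculum then replaced with medium containing compound (up to 20 μM) or DMSO (0.1%). Further 24 h incubation; virus replication quantified by TCID50 titration. EC50 from dose-response fitting; values average of at least two determinations.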

Bounds are passed on as bounds.

As for `C[C@@H]1NC(=O)OC(c2cccc(Cl)c2)CCCCCNC(=O)CC[C@@H](C=O)NC1=O` (stereo partly drawn), the concentration giving a half-maximal response (EC50) (as a rule, the midpoint of the concentration-response curve) in data set [1] is greater than 20 µM; in data set [4] (Norovirus, HG23, 48 h), greater than 20 µM. Moreover, in data set [2], the CC50 at 48 h was greater than 100 µM. Also, the IC50 (usually the point on the concentration scale where inhibition reaches its midpoint) in data set [3] is greater than 100 µM.

As for `CC(C)C[C@@H]1NC(=O)OC(c2cccc(Cl)c2)CCCCCNC(=O)CC[C@@H](C(O)S(=O)(=O)O)NC1=O` (stereo partly drawn), the EC50 is 15.1 µM in data set [1] and 1.6 µM in data set [4] (Norovirus, HG23, 48 h). Further, the CC50 at 48 h in data set [2] was greater than 100 µM. In addition, the concentration for half-maximal inhibition (IC50) in data set [3] amounted to 1.1 µM.

For `O=C1CC[C@@H](C(O)S(=O)(=O)O)NC(=O)C2(CCCCC2)NC(=O)OC(c2cccc(Cl)c2)CCCCCCN1` (stereo partly drawn), the EC50 was greater than 20 µM in data set [1] and greater than 20 µM in data set [4] (Norovirus, HG23, 48 h). Moreover, the CC50 at 48 h in data set [2] amounted to 46.6 µM. Also, the IC50 in data set [3] was greater than 100 µM.

With `CC(C)C[C@@H]1NC(=O)OC(CCCc2ccccc2)CCCCCNC(=O)CC[C@@H](C(O)S(=O)(=O)O)NC1=O` (stereo partly drawn), the EC50 was greater than 20 µM in data set [1] and 4.6 µM in data set [4] (Norovirus, HG23, 48 h). Moreover, in data set [2], the CC50 at 48 h turned out to be 69.2 µM. Besides, in data set [3], 6.8 µM corresponded to half-maximal inhibition (IC50).

As to `O=C1CC[C@@H](C(O)S(=O)(=O)O)NC(=O)C2(CCCCC2)NC(=O)OC(c2cccc(Cl)c2)CCCCCN1` (stereo partly drawn), the EC50 is greater than 20 µM in data set [1] and greater than 20 µM in data set [4] (Norovirus, HG23, 48 h). The CC50 at 48 h in data set [2] came to 48.5 µM. In data set [3], this molecule had an IC50 greater than 100 µM.

Regarding `CC(C)C[C@@H]1NC(=O)OC(CCCc2ccccc2)CCCCCNC(=O)CC[C@@H](C=O)NC1=O` (stereo partly drawn), the EC50 in data set [1] was greater than 20 µM; in data set [4] (Norovirus, HG23, 48 h), 7.5 µM. Moreover, in data set [2], the CC50 at 48 h was 71.5 µM. Further, 4.2 µM corresponded to half-maximal inhibition in data set [3] (IC50).

As for `O=C[C@@H]1CCC(=O)NC/C=C/CCC(c2cccc(Cl)c2)OC(=O)N[C@@H](CC2CCCCC2)C(=O)N1` (stereo partly drawn), the concentration for a half-maximal effect (EC50) came out at 3.1 µM in data set [1] and 1.5 µM in data set [4] (Norovirus, HG23, 48 h). Also, in data set [2], the CC50 at 48 h came to 42.3 µM. For the same molecule, in data set [3], the IC50 was 1.3 µM.

As for `C[C@@H]1NC(=O)OC(c2cccc(Cl)c2)CCCCCCNC(=O)CC[C@@H](C=O)NC1=O` (stereo partly drawn), the EC50 was greater than 20 µM in data set [1] and 9.5 µM in data set [4] (Norovirus, HG23, 48 h). Besides, the CC50 at 48 h in data set [2] was greater than 100 µM. The IC50 in data set [3] was determined as 62.3 µM.

With `CC(C)C[C@@H]1NC(=O)OC(c2ccccc2)CCCCCNC(=O)CC[C@@H](C=O)NC1=O` (stereo partly drawn), the 50% effective concentration (EC50) in data set [1] is greater than 20 µM; in data set [4] (Norovirus, HG23, 48 h), 7.7 µM. For the same molecule, the CC50 at 48 h in data set [2] is greater than 100 µM. Moreover, half-maximal inhibition in data set [3] (IC50) required 1.3 µM.

As for `CCCCCC1CCCCCNC(=O)CC[C@@H](C=O)NC(=O)[C@H](CC(C)C)NC(=O)O1` (stereo partly drawn), the 50% effective concentration (EC50) in data set [1] is 12.1 µM; in data set [4] (Norovirus, HG23, 48 h) it was 3.1 µM. Moreover, in data set [2], the CC50 at 48 h is 72.7 µM. The half-inhibitory concentration (IC50) in data set [3] is 3.2 µM.

Regarding `CC(C)C[C@@H]1NC(=O)OC(c2cccc(Cl)c2)CCCCCCNC(=O)CC[C@@H](C=O)NC1=O` (stereo partly drawn), the EC50 was greater than 20 µM in data set [1] and 5.4 µM in data set [4] (Norovirus, HG23, 48 h). Further, the CC50 at 48 h in data set [2] stood at 67.4 µM. In data set [3], this molecule returned a half-inhibitory concentration (IC50) of 6.3 µM.

With `CC(C)C[C@@H]1NC(=O)OC(c2cccc(Cl)c2)CCCCCNC(=O)CC[C@@H](C(=O)C(=O)NC2CC2)NC1=O` (stereo partly drawn), the concentration for a half-maximal effect (EC50) is 15.5 µM in data set [1] and 9.1 µM in data set [4] (Norovirus, HG23, 48 h). For the same molecule, the CC50 at 48 h in data set [2] was found to be 53.1 µM. Further, inhibition in data set [3] was half-maximal at 2.3 µM (IC50).

As for `O=C[C@@H]1CCC(=O)NCCCCCCC(c2cccc(Cl)c2)OC(=O)NC2(CCCCC2)C(=O)N1` (stereo partly drawn), the EC50 in data set [1] is greater than 20 µM; in data set [4] (Norovirus, HG23, 48 h) it was greater than 20 µM. The CC50 at 48 h in data set [2] came to 53.3 µM. In data set [3], this molecule came in with an IC50 greater than 100 µM.

Consider `CC(C)C[C@@H]1NC(=O)OC(Cc2ccccc2)CCCCCNC(=O)CC[C@@H](C=O)NC1=O` (stereo partly drawn), for which the half-maximal effective concentration (EC50) in data set [1] is greater than 20 µM; in data set [4] (Norovirus, HG23, 48 h), 8.8 µM. In addition, in data set [2], the CC50 at 48 h was greater than 100 µM. Besides, in data set [3], the 50% inhibitory concentration (IC50) worked out at 4.6 µM.

For `CC(C)C[C@@H]1NC(=O)OC(Cc2ccccc2)CC/C=C/CNC(=O)CC[C@@H](C=O)NC1=O` (stereo partly drawn), the 50% effective concentration (EC50) in data set [1] is greater than 20 µM; in data set [4] (Norovirus, HG23, 48 h), 3.1 µM. Also, in data set [2], the CC50 at 48 h was greater than 100 µM. Moreover, half-maximal inhibition in data set [3] (IC50) was put at 2.5 µM.

As for `CC(C)C[C@@H]1NC(=O)OC(c2cccc(Cl)c2)CCCCCNC(=O)CC[C@@H](C=O)NC1=O` (stereo partly drawn), the EC50 in data set [1] worked out at 13.2 µM; in data set [4] (Norovirus, HG23, 48 h), 1.8 µM. Besides, the CC50 at 48 h in data set [2] is greater than 100 µM. Moreover, the IC50 in data set [3] is 1.5 µM.

With `O=C[C@@H]1CCC(=O)NCCCCCC(c2cccc(Cl)c2)OC(=O)NC2(CCCCC2)C(=O)N1` (stereo partly drawn), the EC50 in data set [1] was greater than 20 µM; in data set [4] (Norovirus, HG23, 48 h) it was greater than 20 µM. In addition, the CC50 at 48 h in data set [2] was found to be 62.4 µM. The molecule also showed a half-inhibitory concentration (IC50) in data set [3] greater than 100 µM.

In the case of `CCCCCC1CCCCCNC(=O)CC[C@@H](C(O)S(=O)(=O)O)NC(=O)[C@H](CC(C)C)NC(=O)O1` (stereo partly drawn), the EC50 was found to be 14.6 µM in data set [1] and 3.5 µM in data set [4] (Norovirus, HG23, 48 h). For the same molecule, in data set [2], the CC50 at 48 h worked out at 78.5 µM. For the same molecule, the IC50 in data set [3] is 5.1 µM.

For the molecule `CC(C)C[C@@H]1NC(=O)OC(c2cccc(Cl)c2)CCCCCONC(=O)CC[C@@H](C=O)NC1=O` (stereo in doubt; 36A), the EC50 turned out to be 15.5 µM in data set [1] and 3.6 µM in data set [4] (Norovirus, HG23, 48 h). The CC50 at 48 h in data set [2] was determined as 68.3 µM. In data set [3], this molecule had an IC50 of 30.5 µM.

For `CC(C)C[C@@H]1NC(=O)OC(c2cccc(Cl)c2)CCCCCONC(=O)CC[C@@H](C=O)NC1=O` (stereo in doubt; 36B), the CC50 in data set [2] turned out to be 73.8 µM. The molecule further gave an IC50 in data set [3] of 46.7 µM. For the same molecule, the EC50 was found to be 5.1 µM in data set [4] and 13.4 µM in data set [5].

Regarding `O=C[C@@H]1CCC(=O)NCCCCCC(c2cccc(Cl)c2)OC(=O)N[C@@H](CC2CCCCC2)C(=O)N1` (stereo in doubt; form 1), the 50% effective concentration (EC50) was 4.3 µM in data set [1] and 2.1 µM in data set [4] (Norovirus, HG23, 48 h). For the same molecule, the CC50 at 48 h in data set [2] was found to be 62.4 µM. In data set [3], this molecule returned a 50% inhibitory concentration (IC50) of 4.1 µM.

Take `O=C[C@@H]1CCC(=O)NCCCCCC(c2cccc(Cl)c2)OC(=O)N[C@@H](CC2CCCCC2)C(=O)N1` (stereo in doubt; form 2): in data set [2], the CC50 stood at 45.3 µM. Besides, the half-inhibitory concentration (IC50) in data set [3] amounted to 6.5 µM. Further, the values for the EC50 in data set [4] and in data set [5] were 2.5 µM and 6.5 µM, respectively.
